Here are results for eight compounds from ChEMBL document CHEMBL3351588, “Design, synthesis and biological evaluation of N-alkyl or aryl substituted isoindigo derivatives as potential dual cyclin-dependent kinase 2 (CDK2)/glycogen synthase kinase 3β (GSK-3β) phosphorylation inhibitors” (Eur J Med Chem, 2014).

Assay [1] has as its system K562. Briefly: Cytotoxicity against human K562 cells after 48 hrs by SRB assay. As to conditions: K562, 48 h. Format: functional, cell-based. The method in brief: (§1)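 Cells seeded at 5 × 10³ per well and allowed to attach for 12 h, then exposed to a range of drug concentrations in their own medium for 48 h. Fixed with ice-cold TCA for 1 h at 4 °C, washed, then stained with 0.4% SRB for 30 min at room temperature. IC50 is the mean of three independent experiments.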

Assay [2] is described as follows: Cytotoxicity against human HCT116 cells after 48 hrs by SRB assay. Format: functional, cell-based. To be noted: HCT-116, 48 h. The method in brief:
as §1
(Sulforhodamine B stains cellular protein and so reports cell mass.)

Assay [3] has as its system MGC-803. Briefly: Cytotoxicity against human MGC803 cells after 48 hrs by SRB assay. It counts as functional, cell-based. To be noted: MGC-803, 48 h. The method in brief:
as §1

Assay [4] deals with L1210. The assay can be described thus: Cytotoxicity against mouse L1210 cells after 48 hrs by SRB assay. It counts as functional, cell-based. To be noted: L1210, 48 h. The method in brief:
as §1

For assay [5], the system named is A549. Briefly: Cytotoxicity against human A549 cells after 48 hrs by SRB assay. It counts as functional, cell-based. As to conditions: A549, 48 h. The method in brief:
as §1

The test system of assay [6] is HeLa. Briefly: Cytotoxicity against human HeLa cells after 48 hrs by SRB assay. Format: functional, cell-based. The method in brief:
as §1

The nature of assay [7]: Cytotoxicity against human VEC cells after 48 hrs by SRB assay. Format: cell-based. The method in brief:
as §1

For assay [8], the system named is K562. Briefly: Induction of cell cycle arrest in human K562 cells assessed as accumulation at G0/G1 phase at 10 uM after 24 hrs by propidium iodide staining based flow cytometry (reference value: 36.14%). Format: functional. For orientation: Flow cytometry measures light scatter and fluorescence of single cells or particles in a stream.
For assay [9], the system named is K562. Briefly: Induction of cell cycle arrest in human K562 cells assessed as accumulation at G2/M phase at 10 uM after 24 hrs by propidium iodide staining based flow cytometry (reference value: 18.96%). It counts as functional.
Assay [10] relates to K562. The assay can be described thus: Induction of cell cycle arrest in human K562 cells assessed as accumulation at S phase at 10 uM after 24 hrs by propidium iodide staining based flow cytometry (reference value: 44.90%). Format: functional.

One may read the IC50 as the point on the concentration scale where inhibition reaches its midpoint. A high value points to lower potency.

Each structure is given as a SMILES string. Bounds are passed on as bounds.

As for `CN1C(=O)/C(=C2/C(=O)Nc3ccccc32)c2ccccc21` [MEISOINDIGO], the IC50 in [1] was 23.3 µM; in assay [2], 27 µM; in assay [3], 128 µM; in assay [4], 167 µM; in assay [5] it was 57.3 µM; in [6], 15.7 µM. Besides, in [7], half-maximal inhibition (IC50) required 122 µM. Further, the Activity was 32.25% in assay [8], 10.25% in assay [9] and 57.5% in [10].

In the case of `CCN1C(=O)/C(=C2/C(=O)Nc3ccccc32)c2ccccc21`, the IC50 is more than 200 µM in assay [1]; 51 µM in [2]; 67.2 µM in assay [3]; 47.5 µM in [4]; 61 µM in [5]; 194 µM in assay [6]. In assay [7], the IC50 is 73 µM.

Regarding `O=C1Nc2ccccc2/C1=C1\C(=O)N(c2ccc(F)cc2)c2ccccc21`, the IC50 in assay [1] is more than 200 µM; in assay [2], 40.1 µM; in assay [3], 108 µM; in assay [4], more than 200 µM; in [5], 22.6 µM; in assay [6], more than 200 µM. In addition, the half-maximal inhibitory concentration (IC50) in assay [7] is 93.5 µM.

Take `O=C1Nc2ccccc2/C1=C1\C(=O)N(CCc2ccccc2)c2ccccc21`: the IC50 was 17.1 µM in assay [1]; 85.2 µM in assay [2]; more than 200 µM in assay [3]; 158 µM in assay [4]; 85.4 µM in [5]; more than 200 µM in assay [6]. For the same compound, inhibition in assay [7] was half-maximal at 184 µM (IC50).

Consider `CC(C)CN1C(=O)/C(=C2/C(=O)Nc3ccccc32)c2ccccc21`, for which the 50% inhibitory concentration (IC50) in assay [1] was 74.4 µM; in [2] it was 62.2 µM; in assay [3], more than 200 µM; in assay [4] it was 73.8 µM; in assay [5] it was 52.8 µM; in assay [6], more than 200 µM. In assay [7], the 50% inhibitory concentration (IC50) worked out at 97.4 µM.

For the compound `CCCCN1C(=O)/C(=C2/C(=O)Nc3ccccc32)c2ccccc21`, the IC50 was 114 µM in [1]; 34.2 µM in assay [2]; 87.9 µM in assay [3]; 75.4 µM in assay [4]; 30.2 µM in assay [5]; 80.7 µM in [6]. Also, the IC50 in assay [7] is 58.1 µM.

Regarding `CC(=O)N1C(=O)/C(=C2/C(=O)N(C(C)=O)c3ccccc32)c2ccccc21`, the half-inhibitory concentration (IC50) in assay [1], in assay [2], in [3], in assay [4], in assay [5] and in [6] was more than 200 µM throughout. The compound also yielded an IC50 in [7] of more than 200 µM.

For `CC(C)N1C(=O)/C(=C2/C(=O)Nc3ccccc32)c2ccccc21`, the IC50 was more than 200 µM in [1]; 149 µM in assay [2]; 176 µM in assay [3]; more than 200 µM in [4]; 183 µM in assay [5]; more than 200 µM in [6]. In [7], this compound displayed a concentration for half-maximal inhibition (IC50) of more than 200 µM.
